Published values pooled from the literature.
Compare with care: the assays were run in different laboratories.
Target: Casein kinase I isoform alpha (CSNK1A1, Homo sapiens, UniProt P48729)

| Compound | test | conditions | remaining binding [%] |
| --- | --- | --- | --- |
| O=C(NCCCN1CCOCC1)c1ccc(Nc2ncc(Cl)c(-c3ccc(Cl)s3)n2)cc1 | binding, competition with immobilised ligand | 1 µM | 100 |
| COc1cnc(Nc2cccc(S(N)(=O)=O)c2)nc1N1CCN(c2ccccc2)C(=O)C1 | binding, competition with immobilised ligand | 1 µM | 93 |
| O=C(Nc1c[nH]nc1C(=O)NC1CCNCC1)c1cc(F)cc(F)c1 | binding, competition with immobilised ligand | 1 µM | 75 |
| CNCc1ccccc1-c1csc([C@H](C)Nc2nc(C)nc3cc(OC)c(OC)cc23)c1 | cell-free assay, competition with immobilised ligand | 1 µM | 74 |
| Nc1ncc2c(n1)-c1c([nH]c3ccc(C#CC4CC4)cc13)CCCC2 | binding, competition with immobilised ligand | 1 µM | 93 |
| F[C@@H]1CCN(c2nccc(-c3cnn4ncccc34)n2)C1 | binding | 1 µM | 90 |
| COc1ccc2c(c1)O[C@H](c1ccc(OC)c(OC)c1)C[C@@H]2NC(=O)C1(c2ccc3c(c2)OC(F)(F)O3)CC1 | cell-free assay, competition with immobilised ligand | 1 µM | 82 |
| COc1cnc(Nc2cccc(S(N)(=O)=O)c2)nc1N1CCN(c2ccccc2)CC1 | binding, competition with immobilised ligand | 1 µM | 93 |
| C=CC(=O)N1CCC(C(=O)NCC(=O)N2CCN(c3nc(-c4cnc(N)nc4C(F)F)nc(N4CCOCC4)n3)CC2)CC1 | binding, competition with immobilised ligand | 1 µM | 89 |
| CN(C)c1nccc(-c2cnc3ncccn23)n1 | binding | 1 µM | 36 |
| c1cncc(-c2cccc(Nc3nccc(NC4CCCCC4)n3)c2)c1 | binding, competition with immobilised ligand | 10 µM | 71 |
| O=C(NCCCN1CCOCC1)c1ccc(Nc2nccc(-c3cc4ccccc4s3)n2)cc1 | binding, competition with immobilised ligand | 1 µM | 74 |
| C[C@H]1CCN(c2nccc(-c3cnn4ncccc34)n2)C1 | binding | 1 µM | 47 |
| Cc1cnc(Nc2ccc(C(=O)N3CCC(N4CCCC4)CC3)cc2)nc1-c1cc2ccccc2s1 | binding, competition with immobilised ligand | 1 µM | 60 |
| CCC(=N\O)/C(C)=C/c1ccc(F)cc1 | cell-free assay, competition with immobilised ligand | 1 µM | 74 |
| c1cnn2ncc(-c3ccnc(N4CCC45COC5)n3)c2c1 | binding | 1 µM | 14 |
| CCCCN(CCCC)C(=O)CN1C[C@H](c2cc(OC)c3c(c2)OCO3)[C@@H](C(=O)O)[C@@H]1CC(C)(C)CCC | cell-free assay, competition with immobilised ligand | 1 µM | 98.1 |
| N[C@@H]1CCN(c2nccc(-c3cnn4ncccc34)n2)C1 | binding | 1 µM | 12 |
| Cc1cc(C)c(-n2ccn3nc(-c4cccnc4)cc23)cc1NC(=O)c1cc(C#N)cc(S(F)(F)(F)(F)F)c1 | cell-free assay, competition with immobilised ligand | 0.1 µM | 67 |
| CN(c1nccc(-c2cnn3ncccc23)n1)C1CC1 | binding | 1 µM | 88 |
| O=C(N1CCS(=O)(=O)CC1)N1C[C@H](c2ccc(OC(F)(F)F)cc2)C[C@H](c2nc(C3CC3)no2)C1 | cell-free assay, competition with immobilised ligand | 1 µM | 100 |
| COc1ncc2cc3ccccc3nc2c1C#N | cell-free assay, competition with immobilised ligand | 5 µM | 97 |
